TRPC6 activator: mouse TRPC6 channel activation; Q61143; HEK293-TRPC6 membrane potential dye fluorescence; hits give high values; B-score at 10 µM; 310,000 tested, 0.13% active;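 active = B-score of the integrated fluorescence ratio above library mean plus 3 SD, and starting fluorescence ratio within library mean plus 5 SD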;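 also: higher score means more depolarization so channel activation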
TRPC4 potent: allosterically enhances the mouse TRPC4 cation channel. 310,000 tested, 0.42% active. B-score at 10 µM. Q9QUQ5. HEK293 TRPC4beta/mu-opioid, DAMGO EC20, Fluo-4 Ca2+ flux; hits give high values. AID 2227;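 active = B-score of calcium response area above 5 SD of library B-scores, with initial fluorescence ratio within 5 SD of library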
TRPC6 inh: inhibitors of mouse TRPC6 channel; Q61143; HEK293-TRPC6, membrane potential dye, ACh-evoked depolarization; hits give low values; 310,000 tested, 1.1% active; B-score at 10 µM;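 active = B-score under library mean minus 3 SD, initial fluorescence not abnormally high, positive integrated signal ratio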;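 also: B-score derived from integrated fluorescence ratio over the kinetic read; more negative B-score means stronger inhibition of depolarization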
TRPC4 act: TRPC4 (mouse) channel activation; HEK293 TRPC4beta/mu-opioid, Fluo4 calcium fluorescence; hits give high values; B-score at 10 µM; 310,000 tested, 0.49% active; AID 2237;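 active = B-score above 5 SD of library B-scores, and initial fluorescence ratio not above library mean plus 5 SD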;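 also: positive B-score marks a calcium rise read as TRPC4 activation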
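Material: TRPC4beta and mu-opioid receptor HEK293 stable cells | Incubation: 45 min room-temperature Fluo4 loading, 110 s read | Detection: Kinetic Fluo4 calcium fluorescence | Measure: Integrated baseline-normalised fluorescence ratio, converted to per-well B score | Benchmarks: Low control buffer alone, high control maximal DAMGO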
Kir21 inh: Kir2.1 (mouse) channel inhibition; P35561; B-score at 10 µM; 310,000 tested, 0.85% active; HEK293-Kir2.1, FluxOR thallium flux fluorescence; hits give low values;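 active = fluorescence ratio B-score at or below minus 3 SD of library scores, with starting-brightness B-score within 2 SD, cut at about -4.2 in these data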;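 also: channel flux triggered by added potassium and thallium sulfate stimulus; B-score of peak minus minimum fluorescence over baseline after thallium stimulus; more negative B-score means stronger Kir2.1 block with less thallium influx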
TRPC4 block: inhibitors of mouse TRPC4 channel. 300,000 tested, 0.39% active. B-score at 10 µM. Q9QUQ5. HEK293 TRPC4beta/mu-opioid, DAMGO-evoked Fluo4 calcium flux; hits give low values. AID 2247;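 active = B-score over 3 SD under the library average, no early fluorescence shift, positive overall ratio signal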
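Assay system: Stable TRPC4beta/mu-opioid receptor HEK293 cells | Reagent: DAMGO in two steps, submaximal then maximal | Compound dosing: Single concentration per test compound | Signal: Fluo4 Ca2+ flux fluorescence | Evaluation: Per-well B score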
Hits are given with their value; 0 = inactive. Compounds with a hit are over-represented: about 3% of the library has one in this group of screens.

SMILES | TRPC6 activator | TRPC4 potent | TRPC6 inh | TRPC4 act | Kir21 inh | TRPC4 block
Cc1cccc2c1cnn2C(=O)Nc1ccccc1Cl | 0 | 0 | 0 | 0 | 0 | 0
CCC(C)(C)NC(=O)C(c1ccccc1F)N(Cc1ccco1)C(=O)Cn1nnc2ccccc21 (stereo unspecified) | 44.1 | 0 | 0 | 0 | 0 | 0
COc1ccc(CNC(=O)CSc2nnc3c(Cl)cc(C(F)(F)F)cn23)cc1OC | 0 | 0 | 0 | 0 | 0 | 0
CC(CN1CCN(Cc2ccccc2)CC1)OC(=O)c1ccco1 (stereo unspecified) | 0 | 0 | 0 | 0 | 0 | 0
CCOC(=O)C1(Cc2ccccc2)CCN(Cc2cnn(CC)c2)CC1 | 0 | 0 | 0 | 124 | 0 | 0
Cc1ccc(SCc2c(C#N)c3ccccc3n2C)cc1 | 0 | 0 | 0 | 0 | -6.6 | 0
CN(C)CCNC(=O)c1ccc2c(=O)n(Cc3ccc(Cl)cc3)c(=S)[nH]c2c1 | 0 | 0 | 0 | 0 | 0 | 0
COc1ccc(C(CNC(=O)C2CC(=O)N(Cc3ccc(C)cc3)C2)N(C)C)cc1 (stereo unspecified) | 0 | 0 | 0 | 66 | 0 | 0
CC1Oc2ccccc2N(CC(=O)N2CCCCCC2)C1=O (stereo unspecified) | 0 | 0 | 0 | 0 | 0 | 0
COc1ccc(NC(=S)NCCc2ccccc2OC)c(OC)c1 | 0 | 0 | 0 | 0 | -5.7 | 0
C=CCc1ccccc1OCC(CN1CCCCC1)OC(C)=O (stereo unspecified) | 0 | 0 | 0 | 0 | 0 | -6
N#C/C(=C\c1cccc(Oc2ccccc2)c1)C(=O)N1CCOCC1 | 0 | 0 | 0 | 0 | -13 | 0
CO/N=C/c1ccc(N2CCN(C(=O)c3ccc(F)cc3)CC2)c([N+](=O)[O-])c1 | 0 | 0 | 0 | 0 | 0 | 0
CCc1nc(SCc2ccccn2)c2c(=O)n(C)c(=O)n(C)c2n1 | 0 | 0 | 0 | 0 | 0 | 0
CCN(CC)CCCN1C(=O)C2C(C(=O)Nc3ccc(C(C)C)cc3)C3C=CC2(O3)C1C(=O)NC1CCCCC1 (stereo unspecified) | 0 | 0 | 0 | 0 | 0 | 0
NCCCCCCNS(=O)(=O)c1cccc2c(Cl)cccc12 | 0 | 0 | 0 | 95 | 0 | 0
CCOC(=O)N1CCN(C(=O)c2cn(CC)c3ccc(S(=O)(=O)N4CCOCC4)cc3c2=O)CC1 | 0 | 0 | 0 | 0 | 0 | 0
Cc1ccc(Oc2ncccc2C(=O)NC2CCSC2=O)cc1 (stereo unspecified) | 0 | 0 | 0 | 0 | 0 | 0
CC(C)Cc1ccc(C(C)C(N)=NCCc2ccccc2)cc1 (stereo unspecified) | 0 | 10 | 0 | 0 | -7.52 | 0
COc1ccc(NC(=O)CN(C)C(C)C(=O)NC(=O)NC2CCCCC2)cc1 (stereo unspecified) | 0 | 0 | 0 | 0 | 0 | 0
Cc1cc2[nH]c3c(c[n+](C)c4ccccc34)c2cc1C | 0 | 0 | 0 | 0 | -7.8 | 0
OCCCNCc1ccc(N(c2ccccc2)c2ccccc2)cc1 | 0 | 0 | 0 | 0 | -11.6 | 0
COc1ccc(CCC(C)NC(=O)Cc2ccc(OC)c(OC)c2)c(OC)c1 (stereo unspecified) | 0 | 0 | 0 | 0 | 0 | 0
Cc1ccc(NC(=S)N2CC(C)OC(C)C2)cc1C (stereo unspecified) | 0 | 0 | 0 | 0 | 0 | 0
CCOC(=O)Cn1cc(/C=C/[N+](=O)[O-])c2ccccc21 | 0 | 0 | 0 | 0 | 0 | 0
SMILES | TRPC6 activator | TRPC4 potent | TRPC6 inh | TRPC4 act | Kir21 inh | TRPC4 block
CCOC(=O)c1sc(NC(=O)Cc2ccc(C)cc2)nc1C | 0 | 0 | 0 | 0 | -4.35 | 0
CC(C)(C)OC(=O)NCCc1nnc(SCc2ccccc2)o1 | 0 | 0 | 0 | 0 | -6.1 | 0
CCOC(=O)C1(CC2CC2)CCN(Cc2cn[nH]c2-c2ccccc2)CC1 | 0 | 0 | 0 | 48 | 0 | -8
CCOC(=O)C1=C(COC(=O)COc2ccc(OCC)cc2)NC(=O)NC1C (stereo unspecified) | 0 | 0 | 0 | 0 | 0 | 0
Cn1c(-c2ccc(F)cc2)cnc1NCc1ccc(F)cc1F | 0 | 0 | 0 | 0 | 0 | -6
Cc1cccc(C)c1NC(=O)CN(C)C(=O)CSC(=S)N1CCCC1 | 0 | 0 | 0 | 0 | 0 | 0
O=C(OCC(=O)c1ccccc1Br)c1ccncc1 | 0 | 0 | 0 | 0 | 0 | 0
COc1ccccc1CNCc1ccc(C)cc1 | 0 | 0 | 0 | 0 | 0 | 0
CS(=O)(=O)c1ccc(Cl)c(NC(=O)COc2ccc3c(c2)CCC3)c1 | 0 | 0 | 0 | 0 | 0 | 0
CCOc1ccc(N2CC(C(=O)Nc3ccccc3C(=O)N3CCOCC3)CC2=O)cc1 (stereo unspecified) | 0 | 0 | 0 | 0 | 0 | 0
CSCCCNC(=O)c1ccc(OC2CCN(CCc3ccccc3)CC2)cc1 | 0 | 0 | 0 | 58 | 0 | 0
O=S(=O)(Nc1cccc(CCc2ccccn2)c1)c1cc(Cl)ccc1Cl | 0 | 13 | 0 | 0 | 0 | 0
CCC1CN(C(=O)NCc2ccc(F)cc2)c2cc(C)ccc2O1 (stereo unspecified) | 0 | 0 | 0 | 0 | 0 | 0
O=C(Oc1ccc(C(=S)N2CCOCC2)cc1Cl)c1ccccc1F | 0 | 0 | 0 | 0 | -5.8 | 0
Cn1c2ccccc2c(=O)c2cc(C#CC3(O)CCCCC3)ccc21 | 0 | 0 | 0 | 0 | 0 | 0
Cc1cc(C)c(C(=O)N2CCCC(CNC(=O)C3(c4ccc(Cl)cc4)CC3)C2)c(=O)[nH]1 (stereo unspecified) | 0 | 0 | 0 | 0 | 0 | 0
c1ccc(N2CCN(c3nc(-c4ccccn4)nc4ccccc34)CC2)cc1 | 0 | 0 | -5.6 | 0 | 0 | 0
COc1ccc(NC(=S)NN(C)C(=S)Nc2ccc(OC)cc2)cc1 | 0 | 0 | 0 | 0 | 0 | 0
Cc1ccc(NC(=O)C2=C(c3ccccc3)S(=O)(=O)CCS2(=O)=O)cc1 | 0 | 0 | 0 | 0 | -5.7 | 0
CCc1ccc2[nH]c(=O)c(CN(Cc3nnnn3C3CCCC3)C3CCCCC3)cc2c1 | 0 | 10 | 0 | 0 | 0 | 0
Cn1c(=O)c([N+](=O)[O-])c(NCC2CCCO2)c2ccccc21 (stereo unspecified) | 0 | 0 | 0 | 0 | 0 | 0
O=C(CSc1nc2[nH]ncc2c(=O)n1-c1ccccc1Br)NCc1ccccc1Cl | 0 | 0 | 0 | 0 | 0 | -6
COc1ccc(S(=O)(=O)N2CCc3ccccc3C2)cc1OC | 0 | 0 | 0 | 0 | -4.2 | 0
O=Cc1cccn1-c1ncc(Br)cn1 | 0 | 0 | 0 | 0 | 0 | 0

Screening data: PubChem BioAssay, Johns Hopkins Ion Channel Center
